Screening results from PubChem.
KCNQ1 inh = blocks the human KCNQ1 potassium channel. P51787. CHO-K1 KCNQ1, FluxOR thallium flux fluorescence; hits give high values. B-score at 10 µM. actives 1.3% (n = 310,000). AID 2642;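 active means compounds whose thallium flux B-score, printed positive for inhibition, exceeds three library SD while starting fluorescence stays within three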;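 further: channel opened by potassium depolarization with thallium stimulus after 20 min compound exposure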
Target sequence (P51787 whole entry, looked up): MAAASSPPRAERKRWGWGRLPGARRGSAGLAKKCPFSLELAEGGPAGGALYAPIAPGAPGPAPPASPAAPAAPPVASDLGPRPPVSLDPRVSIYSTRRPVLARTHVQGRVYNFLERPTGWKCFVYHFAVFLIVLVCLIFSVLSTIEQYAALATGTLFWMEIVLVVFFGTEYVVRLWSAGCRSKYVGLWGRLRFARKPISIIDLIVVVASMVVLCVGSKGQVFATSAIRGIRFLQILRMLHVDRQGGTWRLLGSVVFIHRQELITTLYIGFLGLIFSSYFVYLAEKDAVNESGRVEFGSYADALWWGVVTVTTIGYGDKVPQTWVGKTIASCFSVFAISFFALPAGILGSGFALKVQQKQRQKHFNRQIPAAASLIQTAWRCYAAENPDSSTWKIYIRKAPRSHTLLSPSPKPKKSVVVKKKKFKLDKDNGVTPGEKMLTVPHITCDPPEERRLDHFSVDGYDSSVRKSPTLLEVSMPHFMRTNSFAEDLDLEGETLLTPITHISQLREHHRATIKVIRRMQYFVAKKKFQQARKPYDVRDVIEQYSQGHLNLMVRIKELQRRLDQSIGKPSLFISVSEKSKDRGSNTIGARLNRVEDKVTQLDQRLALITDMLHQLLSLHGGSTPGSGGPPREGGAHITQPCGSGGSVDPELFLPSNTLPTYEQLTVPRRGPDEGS
KCNQ1 pot = potentiates or activates the human KCNQ1 potassium channel. CHO-K1 KCNQ1, thallium flux FluxOR fluorescence; hits give high values. actives 0.35% (n = 310,000). AID 2648. P51787. B-score at 10 µM;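 active means fluorescence ratio B-score, a plate-corrected score, at least three library SD, with initial intensity B-score within 5 SD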
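Assay system: CHO-K1 cells stably expressing KCNQ1. Medium: assay buffer for compound exposure, DMSO matched across wells. Timing: 37 °C overnight plating, 90-min dark dye load, 20-min compound pretreatment. Signal: kinetic FluxOR fluorescence, 10 s baseline plus 110 s post-stimulus.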
Cl transport mod = modulators of human KCC2 chloride dependent transport | actives 2.2% (n = 190,000) | KCC2 cells, thallium flux FluoZin-2 fluorescence | B-score of Tl+ flux slope (higher = more flux/activation; lower = inhibition) at 10 µM | Q9H2X9;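 active means thallium flux slope and its plate-corrected score both differing from the plate sample mean at a set confidence after two filtering rounds, in either direction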;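 further: slope of fluorescence scaled to starting intensity during 10 to 20 s after thallium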
hERG protect = compounds protecting human hERG from proarrhythmic drug block; CHO-hERG, FluxOR thallium flux, dofetilide IC70 present; actives 0.51% (n = 310,000); activation (rescue from dofetilide block), less the hit threshold, % at 10 µM;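 active means activation above the mean of controls blocked by dofetilide plus 5 SD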;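 further: thallium influx through hERG after potassium depolarization seen as dye fluorescence rise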
KCNK3 inh = human KCNK3 channel inhibition, primary screen | O14649 | B-score at 10 µM | AID 602410 | CHO-KCNK3 thallium flux, FluxOR fluorescence; hits give low values | actives 0.84% (n = 340,000);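 active means B-score under library mean minus 4 SD, starting fluorescence ratio at most library mean plus 5 SD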;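 further: more negative B-score means stronger inhibition of thallium flux through KCNK3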
KCNK9 block = blocks the human KCNK9 two-pore domain potassium channel; HEK293 KCNK9, FluxOR thallium flux fluorescence; hits give low values; B-score at 10 µM; AID 488922; actives 1.2% (n = 310,000);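 active means ratio B-score over 3 SD below the library mean, with starting fluorescence within 5 SD of its mean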;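 further: negative B-score means less thallium flux so channel inhibition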
A number is an active result. In the library only some 4.1% were active in any assay of this set; here they are far more common.

`O=C(CC(O)c1ccncc1)c1ccccc1O` (centres undefined) gave KCNK3 inh inactive.
CCCCNC(=O)c1sc(=S)n2c1[nH]c(=O)c1ccc(C(=O)NCCc3ccc(OC)c(OC)c3)cc12 was read as KCNQ1 inh inactive, KCNQ1 pot inactive, hERG protect inactive, KCNK3 inh -10.3 and KCNK9 block inactive.
Screening CNC(=O)c1nnsc1S(=O)c1ccc(Cl)cc1 (centres undefined) returned KCNQ1 inh inactive, KCNQ1 pot 13, Cl transport mod inactive, hERG protect inactive, KCNK3 inh inactive and KCNK9 block inactive.
Screening O=C(c1ccc(F)cc1)C1CCN(CCn2c(=S)[nH]c3ccccc3c2=O)CC1 returned KCNQ1 inh inactive, KCNQ1 pot inactive, Cl transport mod 7, hERG protect inactive and KCNK9 block inactive.
Screening COc1ccc(N=CC2CCCCC2=O)c([N+](=O)[O-])c1 (centres undefined) returned KCNK3 inh inactive.
COCCCn1c(SCC(=O)N2CCOCC2)nnc1-c1ccco1 was read as KCNQ1 inh inactive, KCNQ1 pot inactive, hERG protect inactive, KCNK3 inh inactive and KCNK9 block inactive.
CCc1ccn2cc(-c3ccc4c(c3)OCO4)nc2c1 was read as KCNQ1 inh inactive, KCNQ1 pot inactive, Cl transport mod inactive, hERG protect inactive, KCNK3 inh inactive and KCNK9 block -7.32.
For O=C(CSc1nc2ccccc2s1)N1N=C(c2cccs2)CC1c1ccc(F)cc1 (centres undefined) the results were KCNQ1 inh inactive, KCNQ1 pot inactive, Cl transport mod inactive, hERG protect inactive, KCNK3 inh inactive and KCNK9 block -6.9.
`CSc1nc(N2CCOCC2)c2c3c(sc2n1)CCCC3` gave KCNQ1 inh inactive, KCNQ1 pot inactive, Cl transport mod inactive, hERG protect inactive, KCNK3 inh inactive and KCNK9 block inactive.
COc1cccc(/C=C(/C(=O)OCC(=O)NCC2CCCO2)c2ccccc2)c1 (centres undefined) was read as KCNQ1 inh inactive, KCNQ1 pot inactive, Cl transport mod inactive, hERG protect inactive, KCNK3 inh inactive and KCNK9 block inactive.
For CCOc1cc(C(=O)NC2CC(C)(C)NC(C)(C)C2)cc(OCC)c1OCC the results were KCNQ1 inh inactive, KCNQ1 pot inactive, hERG protect inactive, KCNK3 inh inactive and KCNK9 block inactive.
Cc1c(NC(=O)NCCN2C(=O)C3C4C=CC(C4)C3C2=O)c(=O)n(-c2ccccc2)n1C (centres undefined) was read as KCNQ1 inh inactive, KCNQ1 pot inactive, Cl transport mod inactive, hERG protect inactive, KCNK3 inh inactive and KCNK9 block inactive.
`O=C(N/N=C/c1ccc(-c2ccc([N+](=O)[O-])cc2)o1)[C@H]1C[C@@H]1c1ccccc1` gave KCNQ1 inh inactive, KCNQ1 pot inactive, Cl transport mod inactive, hERG protect inactive, KCNK3 inh inactive and KCNK9 block inactive.
For COc1ccc(-c2csc3ncnc(N4CCN(S(=O)(=O)c5cccc(C(F)(F)F)c5)CC4)c23)cc1 the results were KCNQ1 inh inactive, KCNQ1 pot inactive, hERG protect inactive, KCNK3 inh inactive and KCNK9 block -7.1.
For CCCCn1c(=O)[nH]c2nc3cc(N)ccc3nc2c1=O the results were Cl transport mod inactive and KCNK3 inh inactive.
For COc1ccc2[nH]cc(/C=C/c3cc[n+](C)cc3)c2c1 the results were KCNQ1 inh inactive, KCNQ1 pot inactive, hERG protect inactive, KCNK3 inh inactive and KCNK9 block inactive.
COc1ccc(S(=O)(=O)N(CC(=O)NCc2ccncc2)c2cc(C)cc(C)c2)cc1OC was read as KCNQ1 inh inactive, KCNQ1 pot inactive, hERG protect inactive, KCNK3 inh inactive and KCNK9 block inactive.
`Cc1[nH]c2ccccc2c1/C=C/c1nc2ccccc2c(=O)[nH]1` gave KCNQ1 inh inactive, KCNQ1 pot inactive, Cl transport mod inactive, hERG protect inactive, KCNK3 inh inactive and KCNK9 block inactive.
Cc1ccc(NC(=O)CN2CCCC2c2cccn2C)c(Br)c1 (centres undefined) was read as KCNK3 inh inactive.
Screening O=[N+]([O-])c1ccc2nc(-c3ccc(Cl)cc3)n(OCc3ccccc3)c2c1 returned KCNQ1 inh 6, KCNQ1 pot inactive, Cl transport mod inactive, hERG protect inactive, KCNK3 inh inactive and KCNK9 block inactive.
For Cc1ccc(C)c(N2CCN(c3ncccc3[N+](=O)[O-])CC2)c1 the results were KCNQ1 inh inactive, KCNQ1 pot inactive, hERG protect inactive, KCNK3 inh inactive and KCNK9 block -6.63.
N#Cc1c(N)oc(-c2ccc3c(c2)OCO3)c1-c1ccc2c(c1)OCO2 was read as KCNQ1 inh inactive, KCNQ1 pot inactive, Cl transport mod inactive, hERG protect inactive, KCNK3 inh inactive and KCNK9 block -6.83.
For O=C(O)COc1ccccc1/C=N/NC(=O)c1cccc(S(=O)(=O)N2CCOCC2)c1 the results were KCNQ1 inh inactive, KCNQ1 pot inactive, Cl transport mod inactive, hERG protect 5.4, KCNK3 inh inactive and KCNK9 block inactive.
CC(C)(C)S(=O)N1Cc2cc(=O)n(Cc3ccccc3)c(CCO)c2[C@@H]1CCO (some centres undefined) was read as KCNK3 inh inactive.
O=C(NCC(=O)N1CCCC(C(F)(F)F)C1)c1cccs1 (centres undefined) was read as KCNK3 inh inactive.
`c1ccc(-c2noc(CN3CCOCC3)n2)cc1` gave KCNQ1 inh inactive, KCNQ1 pot inactive, Cl transport mod inactive, hERG protect inactive, KCNK3 inh inactive and KCNK9 block inactive.
Screening O=C(NC(=S)N1CCN(c2ccc(Cl)cc2[N+](=O)[O-])CC1)c1cccs1 returned KCNQ1 inh inactive, KCNQ1 pot 20, Cl transport mod 71, hERG protect 6.3, KCNK3 inh inactive and KCNK9 block inactive.
For O=c1c(-c2ccccc2)[n+]([O-])c2ccccc2n1O the results were KCNQ1 inh inactive, KCNQ1 pot inactive, Cl transport mod inactive, hERG protect 13.3, KCNK3 inh inactive and KCNK9 block inactive.
`c1ccc2c(c1)[nH]c1c(N3CCSCC3)ncnc12` gave KCNK3 inh -9.7.
For O=C(COC(=O)C1C2CC3OC(=O)C1C3C2)Nc1ccc(Cl)cc1 (centres undefined) the results were KCNQ1 inh inactive, KCNQ1 pot 17, hERG protect 12.2, KCNK3 inh inactive and KCNK9 block inactive.
For O=C(CCC1N=C2c3ccccc3N=C(SCc3ccc(Cl)cc3)N2C1=O)NCc1ccco1 (centres undefined) the results were KCNQ1 inh inactive, KCNQ1 pot inactive, hERG protect inactive, KCNK3 inh inactive and KCNK9 block -7.8.
